In the array DNA melting data of Ke et al. (doi:10.1101/2024.01.08.574731) one finds folding enthalpy and Tm data, which are given here for 73 sequences.

Series [1] is described as follows: folding enthalpy; higher = less favourable; fluorescence melt of hairpins on a sequencing array, two-state fit. The note with it: sodium 0.088 M. In short, it runs like this:
(§1)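 Melting temperature and folding enthalpy were derived from bootstrapped two-state fits. The fitted temperatures were raised by 9.35 °C to agree with UV melts, and four replicates were combined by inverse variance. The underlying data were Cy3 fluorescence images of library hairpins, with annealed Cy3 and quencher oligos, on a sequenced MiSeq flow cell in 50 mM Na-HEPES pH 8.0, 25 mM NaCl, taken in 2.5 °C steps up to 60 °C, normalised to pre-quench Cy3 and to control constructs.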

Series [2] can be described thus: melting temperature; fluorescence melt of hairpins on a sequencing array, two-state fit, raised by 9.35 °C to match UV melts. The note with it: sodium 0.088 M. The method in brief:
as §1

For the sequence GCTGGTGGAAACACTGGC ((..(((....)))..)), in series [1], the folding enthalpy is -30.1 kcal/mol. In addition, in series [2], the Tm worked out at 45.9 °C.
The matching figures for GCTGTAGGAAACTACAAC (.(((((....))))).): -19.2 kcal/mol and 30.9 °C.
Turning to GCTGTCACGAAAGTGAGC (((..(((....)))))), the folding enthalpy in series [1] is -12.2 kcal/mol. In addition, the Tm in series [2] was 38.3 °C.
The matching figures for GCTGTCCGAAAGGAAGC (((.(((....)))))): -23.9 kcal/mol and 49.1 °C.
The matching figures for GCTGTCGAAAGACGAGC ((((((....))).))): -25.6 kcal/mol and 54.1 °C.
As to GCTGTCGAAAGACTAAGC ((((((....)))..))), in series [1], the folding enthalpy was -20 kcal/mol. Besides, the Tm in series [2] worked out at 46.2 °C.
The matching figures for GCTGTGCGAAAGCAAGC (((.(((....)))))): -21.5 kcal/mol and 51.8 °C.
Turning to GCTGTGCGAAAGCATTGC ((..(((....)))..)), the folding enthalpy in series [1] was -20.7 kcal/mol. Besides, in series [2], the Tm turned out to be 53.5 °C.
On to GCTGTGCGAAAGCCCGGC ((.(.((....)).).)), for which the folding enthalpy in series [1] is -20 kcal/mol. Besides, the Tm in series [2] was 46.8 °C.
Take GCTGTGCGAAAGCCGAGC (((..((....))..))): the folding enthalpy in series [1] was -19 kcal/mol. In series [2], the Tm was determined as 41.8 °C.
As to GCTGTGCGAAAGCGCCGC ((.(.((....)).).)), the folding enthalpy in series [1] was -18.6 kcal/mol. The Tm in series [2] was found to be 49.6 °C.
The matching figures for GCTGTGCGAAAGCGCTGC ((.(.((....)).).)): -25.6 kcal/mol and 60.1 °C.
As for GCTGTGCGAAAGCTCGGC ((.(.((....)).).)), in series [1], the folding enthalpy was -24.6 kcal/mol. Moreover, the Tm in series [2] amounted to 56 °C.
The matching figures for GCTGTTCGAAAGAAAAGC (((.(((....))).))): -28.6 kcal/mol and 46.5 °C.
Take GCTGTTGGAAACAACGGC ((.((((....)))).)): in series [1], the folding enthalpy was -39.8 kcal/mol. The Tm in series [2] is 54.3 °C.
On to GCTTAAGGAAACTCAAGC ((((.((....)).)))), for which, in series [1], the folding enthalpy is -17.8 kcal/mol. Besides, the Tm in series [2] turned out to be 28.3 °C.
The matching figures for GCTTAAGGAAACTTAGGC ((.((((....)))).)): -23 kcal/mol and 36.3 °C.
The matching figures for GCTTACGAAAGTACTAGC ((((((....)))..))): -13.6 kcal/mol and 31.8 °C.
The matching figures for GCTTACGAAAGTAGAGC ((((((....))).))): -24.4 kcal/mol and 43.3 °C.
Regarding GCTTACGAAAGTATCAGC ((((((....)))..))), the folding enthalpy in series [1] is -14.2 kcal/mol. In addition, the Tm in series [2] was 33.1 °C.
The matching figures for GCTTAGCGAAAGCAAGGC ((.(.((....)).).)): -13.5 kcal/mol and 38.1 °C.
The matching figures for GCTTAGCGAAAGCGAGGC ((.(.((....)).).)): -15.4 kcal/mol and 51.8 °C.
The matching figures for GCTTAGCGAAAGCTTCGC ((..(((....)))..)): -15 kcal/mol and 42.9 °C.
As for GCTTAGCGAAAGCTTGGC ((..(((....)))..)), the folding enthalpy in series [1] is -18.3 kcal/mol. Moreover, the Tm in series [2] worked out at 47 °C.
On to GCTTAGGGAAACCTGAGC (((.(((....))).))), for which, in series [1], the folding enthalpy is -32.8 kcal/mol. Also, the Tm in series [2] was 46.7 °C.
On to GCTTATCGAAAGATCAGC (((.(((....))).))), for which, in series [1], the folding enthalpy is -25.3 kcal/mol. For the same sequence, in series [2], the Tm is 44 °C.
The matching figures for GCTTATGAAAATAAGC ((((((....)))))): -31.8 kcal/mol and 51.6 °C.
GCTTATGGAAACACAAGC ((((.((....)).)))): the folding enthalpy in series [1] is -26.2 kcal/mol. In addition, in series [2], the Tm came out at 33.2 °C.
As to GCTTCACGAAAGTGAGC (((.(((....)))))), the folding enthalpy in series [1] is -17.8 kcal/mol. The Tm in series [2] came to 51 °C.
The matching figures for GCTTCATCGAAAGATAGC (((..(((....)))))): -13 kcal/mol and 28.3 °C.
The matching figures for GCTTCCCGAAAGGGCAGC (((.(((....))).))): -32.5 kcal/mol and 53.3 °C.
Turning to GCTTCCGAAAGGAAGAGC ((((((....)))..))), the folding enthalpy in series [1] is -13 kcal/mol. For the same sequence, in series [2], the Tm stood at 55 °C.
Turning to GCTTCCGAAAGGACCAGC ((((((....)))..))), the folding enthalpy in series [1] is -14.2 kcal/mol. For the same sequence, the Tm in series [2] is 31.2 °C.
On to GCTTCCGAAAGGAGAGC ((((((....))).))), for which the folding enthalpy in series [1] is -22.3 kcal/mol. In addition, in series [2], the Tm stood at 49.2 °C.
The matching figures for GCTTCCGAAAGGAGTAGC ((((((....)))..))): -24.3 kcal/mol and 43.6 °C.
As to GCTTCCGAAAGGATAAGC ((((((....)))..))), in series [1], the folding enthalpy is -22.8 kcal/mol. Also, the Tm in series [2] came to 44.2 °C.
The matching figures for GCTTCCGAAAGGATGAGC ((((((....)))..))): -18.7 kcal/mol and 41.2 °C.
The matching figures for GCTTCCGGAAACGGAAAC (.(((((....))))).): -14.7 kcal/mol and 40.5 °C.
The matching figures for GCTTCGCGAAAGCAATGC ((.(.((....)).).)): -16.4 kcal/mol and 33.2 °C.
For the sequence GCTTCGCGAAAGCCAGGC ((.(.((....)).).)), the folding enthalpy in series [1] was -9.39 kcal/mol. The Tm in series [2] came to 30.3 °C.
Turning to GCTTCGCGAAAGCGACGC ((.((((....)))).)), the folding enthalpy in series [1] was -22.5 kcal/mol. The Tm in series [2] came to 60.9 °C.
The matching figures for GCTTCGCGAAAGCGCAGC (((.(((....))).))): -30.7 kcal/mol and 54.1 °C.
On to GCTTCGCGAAAGCTACGC ((.(.((....)).).)), for which the folding enthalpy in series [1] was -12.6 kcal/mol. Moreover, in series [2], the Tm was 42.9 °C.
The matching figures for GCTTCTGGAAACAGAAGC (((((((....))))))): -49 kcal/mol and 64.9 °C.
For GCTTGACGAAAGTCAGC (((.(((....)))))), the folding enthalpy in series [1] is -23.5 kcal/mol. In series [2], the Tm amounted to 55.6 °C.
The matching figures for GCTTGACGAAAGTCGAGC (((.(((....))).))): -39 kcal/mol and 63.1 °C.
The matching figures for GCTTGAGGAAACTCAAAC (.(((((....))))).): -13.8 kcal/mol and 30.6 °C.
The matching figures for GCTTGCGAAAGCACCAGC ((((((....)))..))): -8.92 kcal/mol and 34.8 °C.
Consider GCTTGCGAAAGCAGAAGC ((((((....)))..))), for which the folding enthalpy in series [1] is -21.7 kcal/mol. Besides, the Tm in series [2] worked out at 47.2 °C.
In the case of GCTTGCGAAAGCAGAGC ((((((....))).))), the folding enthalpy in series [1] was -18.6 kcal/mol. Further, in series [2], the Tm was 52.7 °C.
Regarding GCTTGCGAAAGCATTAGC ((((((....)))..))), the folding enthalpy in series [1] was -15.2 kcal/mol. The Tm in series [2] worked out at 42 °C.
GCTTGCGCGAAAGCGAGC (((..(((....)))))): in series [1], the folding enthalpy was -13.3 kcal/mol. The Tm in series [2] came out at 56.2 °C.
As to GCTTGCGGAAACGCAAAC (.(((((....))))).), in series [1], the folding enthalpy is -12.4 kcal/mol. Also, in series [2], the Tm turned out to be 44.6 °C.
The matching figures for GCTTGCGGAAACGTAGGC ((.(.((....)).).)): -11.7 kcal/mol and 38.6 °C.
GCTTGGAAACAAGC (((((....))))): the folding enthalpy in series [1] is -31 kcal/mol. Further, the Tm in series [2] was 53.7 °C.
Take GCTTGGCGAAAGCCCCGC ((..(((....)))..)): the folding enthalpy in series [1] was -12 kcal/mol. In addition, the Tm in series [2] was found to be 35.8 °C.
For the sequence GCTTGGCGAAAGCCTTGC ((..(((....)))..)), the folding enthalpy in series [1] is -18.1 kcal/mol. Moreover, the Tm in series [2] was found to be 43.5 °C.
The matching figures for GCTTGGCGAAAGCTACGC ((.(.((....)).).)): -14.8 kcal/mol and 43.3 °C.
As to GCTTGGCGAAAGCTATGC ((.(.((....)).).)), the folding enthalpy in series [1] is -15.6 kcal/mol. The Tm in series [2] worked out at 47.9 °C.
For GCTTGGGGAAACCCGAGC (((.(((....))).))), in series [1], the folding enthalpy was -41.7 kcal/mol. The Tm in series [2] amounted to 56.7 °C.
Take GCTTGGGGAAACCTGAGC (((..((....))..))): in series [1], the folding enthalpy is -30.3 kcal/mol. Moreover, the Tm in series [2] worked out at 40 °C.
The matching figures for GCTTGTGGAAACATGAGC (((..((....))..))): -29.4 kcal/mol and 37.7 °C.
The matching figures for GCTTTACGAAAGTAAGC (((.(((....)))))): -22.7 kcal/mol and 46.2 °C.
GCTTTAGCGAAAGCTAGC (((..(((....)))))): in series [1], the folding enthalpy is -8.44 kcal/mol. In addition, in series [2], the Tm amounted to 42.3 °C.
The matching figures for GCTTTAGGAAACTAAAGC (((((((....))))))): -39.1 kcal/mol and 54.4 °C.
The matching figures for GCTTTAGGAAACTAAGGC ((.((((....)))).)): -27.7 kcal/mol and 37 °C.
The matching figures for GCTTTCCCGAAAGGGAGC (((..(((....)))))): -10.2 kcal/mol and 34.3 °C.
For GCTTTCGAAAGAAACAGC ((((((....)))..))), in series [1], the folding enthalpy was -16.3 kcal/mol. The Tm in series [2] is 32.8 °C.
The matching figures for GCTTTCGAAAGAAGAAGC ((((((....)))..))): -22.2 kcal/mol and 32.1 °C.
Regarding GCTTTCGAAAGAAGAGC ((((((....))).))), the folding enthalpy in series [1] was -17.5 kcal/mol. Besides, the Tm in series [2] came out at 37.3 °C.
The matching figures for GCTTTCGAAAGAAGCAGC ((((((....)))..))): -12.9 kcal/mol and 35.4 °C.
With GCTTTCGAAAGAAGGAGC ((((((....)))..))), in series [1], the folding enthalpy is -17.8 kcal/mol. The Tm in series [2] came out at 31.5 °C.
The matching figures for GCTTTCGGAAACGAAAAC (.(((((....))))).): -22.4 kcal/mol and 36.4 °C.
